Assays:
A549 [1] = test: Cellular uptake in A549 cells using false-white single-photon confocal microscopy at 3.1 uM; type: ADME, cell-based; settings: human, a549, 3.1 µM
Outline: (§1)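 Cells on glass coverslips grown at 37 °C, 5% CO2 to 60–80% confluence, then treated with pz (50, 25, 12.5, 6.2, 3.1 µM; DMSO stock) in the dark for 24 h. Washed twice with PBS and imaged live in PBS at room temperature. Single-photon excitation at 488 nm, long-pass 505-nm emission filter. Gain set to remove autofluorescence in DMSO-treated controls.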

A549 [2] = test: Decrease in viability of A549 cells at 50 uM for 72 hrs; type: cell-based; settings: human, a549, 72 h
Outline: (§2)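 Cells were grown to 70% confluence and treated in the dark with pz (12.5, 25, 50, 100 µM) or DMSO vehicle for 72 h. MTT (200 µg) was added for 5 h at 37 °C, solubilised in DMSO, and absorbance read at 540 nm. Viability is relative to DMSO control. Four plates per experiment, at least three experiments, normalised and averaged (≥12 values per condition).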

A549 [3] = test: Cellular uptake in A549 cells using false-white single-photon confocal microscopy; type: ADME, cell-based; settings: human; outline: as §1
WI-38 VA13 [4] = test: Cytotoxicity against human fibroblast-like cell line of embryonic origin WI-38 VA13 at 12.5 to 100 uM by MTT assay; type: functional, cell-based; outline: as §2
A549 [5] = test: Cytotoxicity against A549 tumor cells at 12.5 to 100 uM by MTT assay; type: functional, cell-based; settings: Homo sapiens; outline: as §2
A549 [6] = test: Colocalization experiment with mitotracker green in A549 cells at 100 uM for 24 hrs by false-white two-photon confocal microscopy; settings: human, a549, 24 h
A549 [7] = test: Colocalization experiment with LysoTracker green in A549 cells at 100 uM for 24 hrs by false-white two-photon confocal microscopy; settings: human, a549, 24 h
WI-38 VA13 [8] = test: Decrease in viability of WI-38 VA13 cells at 50 uM for 72 hrs; type: cell-based; settings: human, wi-38 va13, 72 h; outline: as §2
A549 [9] = test: Decrease in viability of A549 cells at 25 uM for 72 hrs; type: cell-based; settings: human, a549, 72 h; outline: as §2
WI-38 VA13 [10] = test: Percentage growth of WI-38 VA13 cells at 25 uM for 72 hrs; type: cell-based; settings: human, wi-38 va13, 72 h; outline: as §2
WI-38 VA13 [11] = test: Percentage increase in growth of WI-38 VA13 cells at 12.5 uM for 72 hrs; type: cell-based; settings: human, wi-38 va13, 72 h; outline: as §2
A549 [12] = test: Percentage increase in growth of A549 tumor cells at 12.5 uM for 72 hrs; type: cell-based; settings: human, a549, 72 h; outline: as §2
A549 [13] = test: Decrease in viability of A549 cells at 100 uM for 72 hrs; type: cell-based; settings: human, a549, 72 h; outline: as §2
WI-38 VA13 [14] = test: Decrease in viability of WI-38 VA13 cells at 100 uM for 72 hrs; type: cell-based; settings: human, wi-38 va13, 72 h; outline: as §2

## CC(C)Oc1ccc(OC(C)C)c2c1-c1nc3nc(nc4[nH]c(nc5[nH]c(nc-2n1)c(SCCOCCOCCO)c5SCCOCCOCCO)c1c(OC(C)C)ccc(OC(C)C)c41)C(SCCOCCOCCO)=C3SCCOCCOCCO
A549 [1]
  Activity: Active
A549 [2]
  Activity: 40%
A549 [3]
  Activity: Active
WI-38 VA13 [4]
  Activity: Toxic
A549 [5]
  Activity: Toxic
A549 [6]
  Activity: Active
A549 [7]
  Activity: Not Active

## CC(C)Oc1ccc(OC(C)C)c2c1-c1nc3nc([nH]c4nc(nc5[nH]c(nc-2n1)c(SCCCC(=O)O)c5SCCCC(=O)O)-c1c(OC(C)C)ccc(OC(C)C)c1-4)C(SCCCC(=O)O)=C3SCCCC(=O)O
A549 [2]
  Activity: 80%
WI-38 VA13 [8]
  Activity: 10%
A549 [9]
  Activity: 40%
WI-38 VA13 [10]
  Activity: 10%
WI-38 VA13 [11]
  Activity: 10%
A549 [12]
  Activity: 10%
A549 [13]
  Activity: 80%

## CC(C)Oc1ccc(OC(C)C)c2c1-c1nc3nc([nH]c4nc(nc5[nH]c(nc-2n1)c(SCCOCC[n+]1ccccc1)c5SCCOCC[n+]1ccccc1)-c1c(OC(C)C)ccc(OC(C)C)c1-4)C(SCCOCC[n+]1ccccc1)=C3SCCOCC[n+]1ccccc1
A549 [2]
  Activity: 10%
WI-38 VA13 [8]
  Activity: 20%
WI-38 VA13 [14]
  Activity: 70%
WI-38 VA13 [4]
  Activity: Toxic
A549 [5]
  Activity: Toxic
A549 [13]
  Activity: 70%

Source: ChEMBL document CHEMBL1140424, “Charge dependence of cellular uptake and selective antitumor activity of porphyrazines” (J Med Chem, 2005)
